Measurements as given in ChEMBL document CHEMBL1125023, “Flexible N-methyl-4-phenyl-1,2,3,6-tetrahydropyridine analogues: synthesis and monoamine oxidase catalyzed bioactivation” (J Med Chem, 1990).

Legend:
Monoamine oxidase [1] = target: T1, Monoamine oxidase (Rattus norvegicus, UniProt P19643+P21396); experiment: (§1) Kinetic constant (Km) determined in rat brain mitochondria
T1 sequence (P19643 whole entry): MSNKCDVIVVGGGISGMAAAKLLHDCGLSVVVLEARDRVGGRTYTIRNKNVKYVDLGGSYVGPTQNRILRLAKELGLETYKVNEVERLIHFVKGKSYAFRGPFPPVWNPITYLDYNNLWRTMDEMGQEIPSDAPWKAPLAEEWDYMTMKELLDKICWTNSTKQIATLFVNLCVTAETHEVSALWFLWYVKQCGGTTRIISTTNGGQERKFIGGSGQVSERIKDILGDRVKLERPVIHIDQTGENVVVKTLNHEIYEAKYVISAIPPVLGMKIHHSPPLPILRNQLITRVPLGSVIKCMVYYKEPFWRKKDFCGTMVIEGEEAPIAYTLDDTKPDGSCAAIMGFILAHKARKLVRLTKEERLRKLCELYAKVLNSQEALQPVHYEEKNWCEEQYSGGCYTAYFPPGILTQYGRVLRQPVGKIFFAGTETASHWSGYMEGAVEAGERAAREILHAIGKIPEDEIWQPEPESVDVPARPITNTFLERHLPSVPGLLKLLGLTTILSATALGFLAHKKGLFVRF
T1 sequence (P21396 whole entry): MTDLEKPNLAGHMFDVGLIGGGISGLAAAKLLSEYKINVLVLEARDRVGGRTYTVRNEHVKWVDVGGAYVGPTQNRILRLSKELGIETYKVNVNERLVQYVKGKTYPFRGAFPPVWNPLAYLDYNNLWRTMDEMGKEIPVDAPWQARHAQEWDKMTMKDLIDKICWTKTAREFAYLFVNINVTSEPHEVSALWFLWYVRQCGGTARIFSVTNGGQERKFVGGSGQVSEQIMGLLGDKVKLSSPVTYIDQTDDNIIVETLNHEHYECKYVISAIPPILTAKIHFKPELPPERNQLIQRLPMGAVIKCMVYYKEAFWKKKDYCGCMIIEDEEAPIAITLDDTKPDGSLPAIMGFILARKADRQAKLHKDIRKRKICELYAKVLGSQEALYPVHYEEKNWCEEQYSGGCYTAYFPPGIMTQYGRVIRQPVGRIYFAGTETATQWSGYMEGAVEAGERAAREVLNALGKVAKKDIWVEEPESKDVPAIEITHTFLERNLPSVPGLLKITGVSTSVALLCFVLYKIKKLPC
In short: (§2)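 Mitochondria from rat brain were isolated by differential centrifugation with a Ficoll gradient, lysed in pH 7.4 phosphate buffer with sodium azide, and diluted to 400–800 μg protein/mL. Incubations at 37 °C for 30 min used seven substrate concentrations from 0.0125 to 1 mM, plus 2 and 4 mM for poor substrates. H2O2 was read with ABTS–horseradish peroxidase. Km and Vmax came from Lineweaver-Burk plots: three days, duplicates, mean of six ± SD.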

Monoamine oxidase [2] = target: T1, Monoamine oxidase; experiment: Ratio of Kinetic constants (Km vs. Vmax).; type: protein assay
Monoamine oxidase [3] = target: T1, Monoamine oxidase; experiment: Kinetic constant (Vmax) determined in rat brain mitochondria.; in short: as §2
Rattus norvegicus [4] = organism: Rattus norvegicus; experiment: Tested for pargyline-induced inhibition of MAO-catalyzed oxidation in rat brain mitochondria (Specific inhibitor = Pargyline hydrochloride at 2.5 uM) (Control = 18.87); type: functional
Rattus norvegicus [5] = organism: Rattus norvegicus; experiment: as §1; type: functional; in short: as §2
Rattus norvegicus [6] = organism: Rattus norvegicus; experiment: Tested for pargyline-induced inhibition of MAO-catalyzed oxidation in rat brain mitochondria (Specific inhibitor = Pargyline hydrochloride at 2.5 uM) (Control = 30.65); type: functional
Rattus norvegicus [7] = organism: Rattus norvegicus; experiment: Tested for pargyline-induced inhibition of MAO-catalyzed oxidation in rat brain mitochondria (Specific inhibitor = Pargyline hydrochloride at 2.5 uM) (Control = 31.40); type: functional
Rattus norvegicus [8] = organism: Rattus norvegicus; experiment: Tested for pargyline-induced inhibition of MAO-catalyzed oxidation in rat brain mitochondria (Specific inhibitor = Pargyline hydrochloride at 2.5 uM) (Control = 19.20); type: functional
[9] = test system: Monoamine oxidase (Rattus norvegicus); experiment: Percent inhibition of MAO-catalyzed oxidation in rat brain mitochondria induced by pargyline
Rattus norvegicus [10] = organism: Rattus norvegicus; experiment: Tested for pargyline-induced inhibition of MAO-catalyzed oxidation in rat brain mitochondria (Specific inhibitor = Pargyline hydrochloride at 2.5 uM) (Control = 17.95); type: functional
Rattus norvegicus [11] = organism: Rattus norvegicus; experiment: Tested for pargyline-induced inhibition of MAO-catalyzed oxidation in rat brain mitochondria (Specific inhibitor = Pargyline hydrochloride at 2.5 uM) (Control = 28.60); type: functional
Monoamine oxidase [12] = target: T1, Monoamine oxidase; experiment: as §1; remark: listed apart in the source
In short: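 Rat brain mitochondria (Ficoll gradient, lysed in phosphate buffer pH 7.4 with azide) at 400–800 μg protein/mL. Incubated 30 min at 37 °C with substrate at 0.0125–1 mM, plus 2 and 4 mM for poor substrates. H2O2 read by ABTS–horseradish peroxidase against a standard curve. Km by Lineweaver-Burk; three separate days in duplicate, mean of six ± SD.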

Monoamine oxidase [13] = target: T1, Monoamine oxidase; experiment: Tested for pargyline-induced inhibition of MAO-catalyzed oxidation in rat brain mitochondria (Specific inhibitor = Pargyline hydrochloride at 2.5 uM) (Control = 16.58); type: functional
Rattus norvegicus [14] = organism: Rattus norvegicus; experiment: Tested for pargyline-induced inhibition of MAO-catalyzed oxidation in rat brain mitochondria (Specific inhibitor = Pargyline hydrochloride at 2.5 uM) (Control = 33.85); type: functional

Row | SMILES | Km (Monoamine oxidase [1]) | Ratio (Monoamine oxidase [2]) | Km (Rattus norvegicus [5]) | Vmax (Monoamine oxidase [3]) | other results
1 | CN1CC=C(Cc2ccc(Cl)cc2)CC1 |  | 5.15 | 49.4 µM | 23900000 (nM of H202) min-1 (ug of protein)-1 | Inhibition ((nM of H202) min-1 (ug of protein)-1) (Rattus norvegicus [4]): 10.3
2 | NCc1ccccc1 [BENZYLAMINE] | 169 µM |  |  | 33600000 (nM of H202) min-1 (ug of protein)-1 | 
3 | Cc1cccc(CC2=CCN(C)CC2)c1 |  | 6.95 | 77.1 µM | 45533000 (nM of H202) min-1 (ug of protein)-1 | Inhibition ((nM of H202) min-1 (ug of protein)-1) (Rattus norvegicus [6]): 9.49
4 | CN1CC=C(C(Oc2ccc(Br)cc2)c2ccccc2)CC1 (stereo not given) | 57.2 µM | 0.74 |  | 3137000 (nM of H202) min-1 (ug of protein)-1 | 
5 | Cc1ccccc1CC1=CCN(C)CC1 |  | 3.71 | 58.8 µM | 21933000 (nM of H202) min-1 (ug of protein)-1 | Inhibition ((nM of H202) min-1 (ug of protein)-1) (Rattus norvegicus [8]): 9.24
6 | CC(C1=CCN(C)CC1)c1ccccc1 (stereo not given) | 70.2 µM | 1.26 |  | 4187000 (nM of H202) min-1 (ug of protein)-1 | 
7 | CN1CC=C(CCc2ccccc2)CC1 |  | 3.74 | 119 µM | 38533000 (nM of H202) min-1 (ug of protein)-1 | Inhibition [9]: 54%; Inhibition ((nM of H202) min-1 (ug of protein)-1) (Rattus norvegicus [10]): 8.22
8 | Cc1ccc(CC2=CCN(C)CC2)cc1 | 15.9 µM | 5.17 |  | 8.1e+06 (nM of H202) min-1 (µg of protein)-1 | 
9 | CN1CC=C(c2ccccc2)CC1 |  |  |  | 27033000 (nM of H202) min-1 (ug of protein)-1 | Km (Monoamine oxidase [12]): 134 µM; Inhibition (Monoamine oxidase [13]): 0 (nM of H202) min-1 (ug of protein)-1
10 | CN1CC=C(/C=C/c2cccc(Br)c2)CC1 | 187 µM | 0.565 |  | 2690000 (nM of H202) min-1 (ug of protein)-1 | 
11 | CN1CC=C(Cc2cccs2)CC1 |  | 9.86 | 42.2 µM | 38133000 (nM of H202) min-1 (ug of protein)-1 | Inhibition [9]: 68%; Inhibition ((nM of H202) min-1 (ug of protein)-1) (Rattus norvegicus [14]): 10.9

Continued, in another order:

Row | Km (Monoamine oxidase [1]) | Ratio (Monoamine oxidase [2]) | Km (Rattus norvegicus [5]) | SMILES | Vmax (Monoamine oxidase [3]) | other results
12 | 24.8 µM | 7.87 |  | COc1ccc(CC2=CCN(C)CC2)cc1 | 18000000 (nM of H202) min-1 (ug of protein)-1 | 
13 | 20.8 µM | 4.44 |  | CN1CC=C(CCc2cccc(Cl)c2)CC1 | 6477000 (nM of H202) min-1 (ug of protein)-1 | 
14 |  | 9.36 | 44.4 µM | CN1CC=C(Cc2ccccc2)CC1 | 39800000 (nM of H202) min-1 (ug of protein)-1 | Inhibition ((nM of H202) min-1 (ug of protein)-1) (Rattus norvegicus [7]): 3.71
15 | 36.1 µM | 2.38 |  | CN1CC=C(Cc2ccc(I)cc2)CC1 | 6290000 (nM of H202) min-1 (ug of protein)-1 | 
16 |  | 5.03 | 76.5 µM | CN1CC=C(Cc2cccc3ccccc23)CC1 | 38233000 (nM of H202) min-1 (ug of protein)-1 | Inhibition [9]: 8%; Inhibition ((nM of H202) min-1 (ug of protein)-1) (Rattus norvegicus [11]): 26.4
17 | 363 µM | 0.38 |  | CN1CC=C(Cc2ccc(O)cc2)CC1 | 9850000 (nM of H202) min-1 (ug of protein)-1 | 
